The results in this text go back to ChEMBL document CHEMBL1138265, “In vivo anti-Chagas vinylthio-, vinylsulfinyl-, and vinylsulfonylbenzofuroxan derivatives” (J Med Chem, 2007).

The source made the active and inactive calls. No cut-off for these calls is given here.

In data set [1] the target is Cruzipain (Trypanosoma cruzi) (UniProt P25779). Kind of data set: Inhibition of Trypanosoma cruzi Tulahuen 2 cruzipain at 100 uM. The method, boiled down:
(§1)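 Cruzipain purified from Tulahuen 2 epimastigotes by ConA-Sepharose affinity chromatography. Assayed in 50 mM Tris-acetate pH 8.0 with 0.3 mM Bz-Pro-Phe-Arg-pNA and 10 mM β-mercaptoethanol, A410 followed at 30 °C. Inhibitors added in DMSO, controls with matching DMSO, E-64 as reference. Tested at 10-100 µM; means of at least two measurements.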

The next data set concerns THP-1. Kind of data set: Cytotoxicity against human THP1 cells after 48 hrs. In kind it is cell-based. The following applies: THP-1, 48 h. The method, boiled down:
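THP-1 human macrophages in RPMI 1640 with 20% heat-inactivated FCS, left to attach 48 h at 37 °C, 5% CO2. Exposed to compounds at 25-1000 µM for 48 h, washed, then MTT 0.4 mg/mL for 3 h. Formazan dissolved in DMSO and read at OD595; % cytotoxicity corrected for compound-in-medium blanks. Triplicates per concentration, six growth controls; mean of two experiments.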

For data set [2], the target named is Cruzipain (Trypanosoma cruzi) (UniProt P25779). Kind of data set: Inhibition of Trypanosoma cruzi Tulahuen 2 cruzipain at 10 uM. The essentials: as §1
Sequence of Cruzipain (Trypanosoma cruzi) (P25779 123-467 limits assumed): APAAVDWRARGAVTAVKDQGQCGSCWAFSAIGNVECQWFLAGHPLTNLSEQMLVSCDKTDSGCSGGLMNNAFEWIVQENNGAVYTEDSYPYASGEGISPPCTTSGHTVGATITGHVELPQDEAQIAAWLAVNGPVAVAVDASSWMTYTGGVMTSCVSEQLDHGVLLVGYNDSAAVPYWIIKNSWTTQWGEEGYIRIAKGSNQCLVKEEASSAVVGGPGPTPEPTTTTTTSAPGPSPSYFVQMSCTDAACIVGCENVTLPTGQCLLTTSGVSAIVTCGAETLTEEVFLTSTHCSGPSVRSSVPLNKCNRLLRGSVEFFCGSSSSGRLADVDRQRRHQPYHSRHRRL
Data set [3] has as its system Trypanosoma cruzi. Kind of data set: Antitrypanosomal activity against Trypanosoma cruzi Tulahuen 2. In kind it is functional, organism-based. The method, boiled down: (§2)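 Epimastigotes from 5-day stationary culture inoculated at 1 × 10^6 cells/mL into medium with compound added from DMSO stock (final DMSO ≤0.4%; control 0.4% DMSO, no compound). Growth followed by A600; % inhibition from day 0 and day 5 absorbance versus control. IC50 = concentration reducing the day-5 absorbance ratio to 50%. Single-dose screen at 25 µM. Means of three experiments.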

In data set [4] the test system is Trypanosoma cruzi. Kind of data set: Antitrypanosomal activity against Trypanosoma cruzi CL Brener. In kind it is functional, organism-based. The essentials: as §2
Data set [5] is described as follows: Selectivity index, ratio of IC50 for human THP1 cells to IC50 for Trypanosoma cruzi Tulahuen 2. In kind it is functional, THP-1.
The target of data set [6] is Trypanothione reductase (Trypanosoma cruzi) (UniProt P28593). Kind of data set: Inhibition of Trypanosoma cruzi trypanothione reductase assessed as volume activity per min at 100 uM in presence of NADPH after 1 hr. The essentials:
(§3)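 Time-dependent inactivation: 170 mU recombinant TR incubated at 25 °C in 40 mM HEPES, 1 mM EDTA, pH 7.5 with 100 µM inhibitor, with or without 160 µM NADPH, for 0-24 h. Aliquots diluted 200-fold and residual activity measured in the standard NADPH/TS2 assay at 340 nm. Controls: TR plus NADPH with DMSO, and TR plus inhibitor.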

A short description of data set [7]: Selectivity index, ratio of IC50 for human THP1 cells to IC50 for Trypanosoma cruzi Y. In kind it is functional, THP-1.
The subject of data set [8] is Trypanosoma cruzi. Kind of data set: Antitrypanosomal activity against Trypanosoma cruzi Tulahuen 2 infected Swiss mouse model of Chagas disease at 60 mg/kg, po after 35 days post infection.
For another data set, the system named is Mus musculus. Kind of data set: Toxicity in Trypanosoma cruzi Tulahuen 2 infected Swiss mouse model of Chagas disease at 60 mg/kg, po. Particulars: in vivo.
For data set [9], the target named is Trypanothione reductase (Trypanosoma cruzi) (UniProt P28593). Kind of data set: Inhibition of Trypanosoma cruzi trypanothione reductase assessed as volume activity per min at 100 uM in presence of NADPH after 24 hrs. The essentials: as §3
Sequence of Trypanothione reductase (Trypanosoma cruzi) (P28593 whole entry, looked up): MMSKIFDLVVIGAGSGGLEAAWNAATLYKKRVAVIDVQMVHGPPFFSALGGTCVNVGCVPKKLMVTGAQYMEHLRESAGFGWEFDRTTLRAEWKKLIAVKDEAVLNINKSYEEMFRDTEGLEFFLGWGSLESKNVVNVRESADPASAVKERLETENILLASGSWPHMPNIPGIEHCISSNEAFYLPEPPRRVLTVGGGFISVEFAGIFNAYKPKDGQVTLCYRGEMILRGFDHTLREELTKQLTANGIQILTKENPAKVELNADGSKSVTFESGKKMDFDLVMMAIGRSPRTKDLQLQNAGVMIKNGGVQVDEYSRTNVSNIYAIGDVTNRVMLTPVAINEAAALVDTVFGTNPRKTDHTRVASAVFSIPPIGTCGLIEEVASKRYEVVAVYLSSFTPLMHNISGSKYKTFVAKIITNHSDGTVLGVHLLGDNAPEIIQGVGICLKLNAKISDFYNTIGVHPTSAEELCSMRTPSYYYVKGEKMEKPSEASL
Data set [10] has the same target. Kind of data set: Inhibition of Trypanosoma cruzi trypanothione reductase assessed as volume activity per min at 100 uM after 3 hrs. The method, boiled down: as §3
Data set [11] deals with Cruzipain (Trypanosoma cruzi) (UniProt P25779). Kind of data set: Inhibition of Trypanosoma cruzi Tulahuen 2 cruzipain at 50 uM. The essentials:
as §1

For data set [12], the system named is Trypanosoma cruzi. Kind of data set: Antitrypanosomal activity against Trypanosoma cruzi Y. In kind it is functional, organism-based. The essentials:
as §2

Data set [13] concerns the target Trypanothione reductase (Trypanosoma cruzi) (UniProt P28593). Kind of data set: Inhibition of Trypanosoma cruzi trypanothione reductase assessed as volume activity per minute at 100 uM.
Data set [14] has the same target. Kind of data set: Inhibition of Trypanosoma cruzi trypanothione reductase assessed as volume activity per min at 100 uM in presence of NADPH. The essentials: as §3
Data set [15] addresses Cruzipain (Trypanosoma cruzi) (UniProt P25779). Kind of data set: Inhibition of Trypanosoma cruzi Tulahuen 2 cruzipain at 20 uM. The method, boiled down: as §1
For data set [16], the system named is Trypanosoma cruzi. Kind of data set: Antitrypanosomal activity against Trypanosoma cruzi Tulahuen 2 infected Swiss mouse model of Chagas disease at 60 mg/kg, po after 41 days post infection.
The nature of data set [17]: Selectivity index, ratio of IC50 for human THP1 cells to IC50 for Trypanosoma cruzi CL Brener. In kind it is functional, THP-1.
In data set [18] the target is Trypanothione reductase (Trypanosoma cruzi) (UniProt P28593). Kind of data set: Inhibition of Trypanosoma cruzi trypanothione reductase assessed as volume activity per min at 100 uM after 24 hrs. The essentials: as §3
The target is the same in data set [19]. Kind of data set: Inhibition of Trypanosoma cruzi trypanothione reductase assessed as volume activity per min at 100 uM after 1 hr. The method, boiled down:
as §3

Broadly, the inhibition is the change of the read-out against control, counted positive when it falls. The term IC50 denotes the concentration needed to halve the response being measured. For the compound `[O-][n+]1onc2cc(/C=C\[S+]([O-])c3ccccc3)ccc21` (stereo unspecified), the inhibition in data set [1] came to 3%; in data set [2], 0%; in data set [11] it was 8%; in data set [15], 23%. Further, the IC50 was determined as 105 µM in the data set with THP-1, 0.7 µM in the data set on Trypanosoma cruzi [3], 5 µM in the data set on Trypanosoma cruzi [4] and 1.5 µM with Trypanosoma cruzi [12]. The entries for the “Ratio IC50” value in data set [5], in data set [7] and in [17] were 150, 70 and 21, respectively. The deltaA in data set [6] is 0.107; in data set [9] it was 0.081; in [10], 0.09; in data set [13] it was 0.101; in data set [14], 0.107; in data set [18], 0.108. In addition, the deltaA in [19] is 0.107. Besides, the result in the data set on Trypanosoma cruzi [8] and in the data set on Trypanosoma cruzi [16] was Active. Besides, the Activity entry with Mus musculus is on record as “Non-toxic”.
